The values that follow come from ChEMBL document CHEMBL1121472, “Derivatives of 5-hydroxy-6-methyl-2-aminotetralin” (1980).

Usually ED50 stands for the midpoint of the dose-response relation.

Activity calls are given as the source filed them. The calls are words filed in the database; no cut-off is given here.

In assay [1] the test system is Rattus norvegicus. Briefly: Compound was evaluated for rotational behavior in rats and (contralateral turning) circling response were recorded at a dose of 400 umol/Kg; IA=Inactive. Type of assay: functional, organism-based.
The species entered for assay [2] is Felis catus. The assay is described as follows: Inhibition of chronotropic response to cardioaccelerator nerve stimulation in the cat. Type of assay: functional. The gist of the method:
(§1)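 Cats were bilaterally vagotomized and pretreated iv with atropine sulfate (0.2 mg/kg). Right postganglionic cardioaccelerator nerves were placed on bipolar electrodes and stimulated at 2 Hz, 5-ms pulses, for 30 s at 20–25 V. Heart rate was recorded by cardiotachometer, femoral arterial pressure was monitored, and drugs were given iv via a femoral vein catheter. ED50 is in μmol/kg with 95% CL. Blockade was tested with haloperidol 0.1 mg/kg.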

The subject of assay [3] is Canis familiaris. Briefly: Compound was evaluated for emesis action in dogs, administered subcutaneously; Range is (0.02-0.08). Type of assay: functional, Canis lupus familiaris.
The subject of assay [4] is Rattus norvegicus. The assay is described as follows: Compound was evaluated for rotational behavior in rats and (contralateral turning) circling response were recorded at a dose of 0.41 umol/Kg. Type of assay: functional. The gist of the method: (§2)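 Male Sprague Dawley rats received a unilateral stereotaxic injection of 6-hydroxydopamine hydrobromide (6 μg in 3 μL) into the substantia nigra region (anterior 24, lateral 1.8, vertical 7.0). Drug was then given sc, and contralateral turns were counted over the next 1 h and reported as turns/h at the stated dose.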

Assay [5] concerns Rattus norvegicus. The assay is described as follows: Compound was evaluated for rotational behavior in rats and (contralateral turning) circling response were recorded at a dose of 14.0 umol/kg; IA = inactive. Type of assay: functional, organism-based. The gist of the method: as §2
Assay [6] is filed under the species Felis catus. Briefly: Inhibition of chronotropic response to cardioaccelerator nerve stimulation in the cat; NA denotes inactive. Format: functional, organism-based. The gist of the method: as §1
Assay [7] has as its system Canis familiaris. The assay is described as follows: Compound was evaluated for emesis action in dogs, administered subcutaneously; NA denotes inactive. Type of assay: functional, organism-based. The conditions noted are these: Canis lupus familiaris. Put shortly:
(§3)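 Five adult mongrel dogs, housed singly with food ad libitum, were given drug solutions sc, and vomiting frequency was counted over 1 h. Three doses of apomorphine hydrochloride (0.08, 0.16, 0.32 μmol/kg) as reference and three of the test compound were compared by a 3 × 3 parallel line bioassay to give relative potency with 95% confidence limits.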

Assay [8] has as its system Rattus norvegicus. Briefly: Compound was evaluated for rotational uM/kg. Format: functional, organism-based. Put shortly:
as §2

The test system of assay [9] is Felis catus. Briefly: Inhibition of chronotropic response to cardioaccelerator nerve stimulation in the cat; NI denotes no inhibition up to 1.55 uM/kg. Format: functional, organism-based. The gist of the method:
as §1

Assay [10] concerns Felis catus. Briefly: Inhibition of chronotropic response to cardioaccelerator nerve stimulation in the cat; NA denotes inactive uM/kg. Format: functional, organism-based. Put shortly: as §1
Assay [11] has as its system Felis catus. Briefly: Inhibition of chronotropic response to cardioaccelerator nerve stimulation in the cat at 10 uM/kg; NA denotes inactive. Format: functional, organism-based. The gist of the method: as §1
In assay [12] the test system is Canis familiaris. Briefly: Compound was evaluated for emesis action in dogs administered subcutaneously; NA denotes inactive. The conditions noted are these: Canis lupus familiaris. Type of assay: functional, organism-based. The gist of the method: as §3
Assay [13] relates to Rattus norvegicus. The assay is described as follows: Compound was evaluated for rotational behavior in rats and (contralateral turning) circling response were recorded at a dose of 11.7 umol/Kg. Format: functional. The gist of the method:
as §2

For assay [14], the system named is Rattus norvegicus. The assay is described as follows: Compound was evaluated for rotational behavior in rats and (contralateral turning) circling response were recorded at a dose of 5.85 umol/Kg. Format: functional. The gist of the method:
as §2

As to `Br.CCN(CC)C1CCc2c(ccc(C)c2O)C1` (configuration not stated), the Rotational behavior entry in the assay with Rattus norvegicus [1] was “inactive”. The molecule also returned a 50% effective dose (ED50) in the assay listed under Felis catus [2] of 0.48 µmol/kg.
Turning to `CN1CCc2cccc3c2[C@H]1Cc1ccc(O)c(O)c1-3` [APOMORPHINE], in the assay with Canis familiaris [3], the Potency ratio was 0.046. Also, the 50% effective dose (ED50) in the assay filed under Felis catus [2] is 0.022 µmol/kg. Also, the Rotational behavior with Rattus norvegicus [4] is given as 175.21 turns hr-1.
Regarding `Cc1ccc2c(c1O)CCC(N(C)C)C2` (configuration not stated), the Rotational behavior entry in the assay on Rattus norvegicus [5] was “inactive”.
Turning to `Cc1ccc2c(c1O)CCC(NC(C)C)C2` (configuration not stated), the ED50 result in the assay filed under Felis catus [6] was “inactive”. Besides, the Potency ratio result in the assay on Canis familiaris [7] was “inactive”.
In the case of `Cc1ccc2c(c1O)CCC(N)C2` (configuration not stated), the Activity entry with Rattus norvegicus [8] is “NI”. Also, in the assay on Felis catus [9], the ED50 entry is “No inhibition”.
In the case of `CCNC1CCc2c(ccc(C)c2O)C1` (configuration not stated), the ED50 entry in the assay on Felis catus [10] was “inactive”.
As to `CCCNC1CCc2c(ccc(C)c2O)C1` (configuration not stated), in the assay with Felis catus [11], the ED50 result was “inactive”.
For the molecule `CNC1CCc2c(ccc(C)c2O)C1` (configuration not stated), the ED50 result in the assay with Felis catus [10] is “inactive”. Also, in the assay on Canis familiaris [12], the Potency ratio entry was “inactive”.
Take `Br.CCCN(CCC)C1CCc2c(ccc(C)c2O)C1` (configuration not stated): the Rotational behavior in the assay on Rattus norvegicus [13] came out at 346.86 turns hr-1; in the assay with Rattus norvegicus [14], 131.43 turns hr-1. It took a dose of 0.025 µmol/kg to reach the 50% effect level in the assay listed under Felis catus [2] (ED50).
